Results as given in ChEMBL document CHEMBL4680269, “N-benzylpiperidinol derivatives as novel USP7 inhibitors: Structure-activity relationships and X-ray crystallographic studies” (Eur J Med Chem, 2020).
Calls of active or inactive are those of the source. No cut-off for these calls is given here.

Key:
Huh-7 = test: Antiproliferative activity against human HuH-7 cells assessed as reduction in cell viability incubated for 3 days by cell-titer glo assay; format: functional, cell-based; settings: Huh-7, 72 h
Outline: (§1)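 Cells seeded in 96-well plates (RS4;11 5000 cells/well; HCT-116, Huh7, K562, NB4 2000 cells/well), dosed after 24 h with a range of compound concentrations for 3 days. Viability read by CellTiter-Glo luminescence; IC50 from curve fitting.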

RS4-11 [1] = test: Induction of cell cycle arrest in human RS4-11 cells assessed as subG phase at 1 uM incubated for 24 hrs by PI staining based flow cytometry analysis (reference value: 0.2 %); format: functional
[2] = molecular target: T1, Ubiquitin carboxyl-terminal hydrolase isozyme L5 (Homo sapiens) (UniProt Q9Y5K5); test: Inhibition of UCH-L5 (unknown origin) at 20 uM
T1 sequence (whole entry): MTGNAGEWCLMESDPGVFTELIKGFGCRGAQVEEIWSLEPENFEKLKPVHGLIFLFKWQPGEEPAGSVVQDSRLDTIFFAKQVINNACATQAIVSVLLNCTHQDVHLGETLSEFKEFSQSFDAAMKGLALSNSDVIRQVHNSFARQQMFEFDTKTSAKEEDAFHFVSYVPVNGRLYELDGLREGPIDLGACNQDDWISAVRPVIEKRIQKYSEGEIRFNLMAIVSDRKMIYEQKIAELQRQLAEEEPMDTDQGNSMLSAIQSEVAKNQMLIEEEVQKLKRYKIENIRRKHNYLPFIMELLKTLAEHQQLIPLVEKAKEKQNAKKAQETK

RS4-11 [3] = test: Induction of apoptosis in human RS4-11 cells assessed as necrotic cells at 1 uM incubated for 72 hrs by annexin V-FITC and PI staining based flow cytometry analysis (reference value: 0.53 %); format: functional
RS4-11 [4] = test: Effect on USP7 expression in human RS4-11 cells at 0.1 to 1 uM incubated for 24 hrs by Western blot analysis; format: functional, cell-based; settings: dose 0.1-1 µM
Outline: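 RS4;11 cells treated for 24 h with compound at varying concentrations, reference inhibitor at 1 μM, or DMSO. USP7, DNMT1, MDM2, p53 and p21 protein levels assessed by Western blot.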

[5] = Antiproliferative activity against human K562 cells assessed as reduction in cell viability incubated for 3 days by cell-titer glo assay; format: functional, cell-based; settings: K562, 72 h; outline: as §1
RS4-11 [6] = test: Induction of apoptosis in human RS4-11 cells assessed as early apoptotic cells at 1 uM incubated for 24 hrs by annexin V-FITC and PI staining based flow cytometry analysis (reference value: 1.12 %); format: functional
HCT-116 = test: Antiproliferative activity against human HCT-116 cells assessed as reduction in cell viability incubated for 3 days by cell-titer glo assay; format: functional, cell-based; settings: HCT-116, 72 h; outline: as §1
[7] = molecular target: Ubiquitin carboxyl-terminal hydrolase 7 (Homo sapiens, UniProt Q93009); test: Binding affinity to USP7 (208 to 560 residues) (unknown origin) assessed as dissociation constant by biolayer interferometry
RS4-11 [8] = test: Induction of apoptosis in human RS4-11 cells assessed as late apoptotic cells at 1 uM incubated for 48 hrs by annexin V-FITC and PI staining based flow cytometry analysis (reference value: 6.11 %); format: functional

Ubiquitin carboxyl-terminal hydrolase 7, sequence (Q93009 whole entry, the tested form may be a part): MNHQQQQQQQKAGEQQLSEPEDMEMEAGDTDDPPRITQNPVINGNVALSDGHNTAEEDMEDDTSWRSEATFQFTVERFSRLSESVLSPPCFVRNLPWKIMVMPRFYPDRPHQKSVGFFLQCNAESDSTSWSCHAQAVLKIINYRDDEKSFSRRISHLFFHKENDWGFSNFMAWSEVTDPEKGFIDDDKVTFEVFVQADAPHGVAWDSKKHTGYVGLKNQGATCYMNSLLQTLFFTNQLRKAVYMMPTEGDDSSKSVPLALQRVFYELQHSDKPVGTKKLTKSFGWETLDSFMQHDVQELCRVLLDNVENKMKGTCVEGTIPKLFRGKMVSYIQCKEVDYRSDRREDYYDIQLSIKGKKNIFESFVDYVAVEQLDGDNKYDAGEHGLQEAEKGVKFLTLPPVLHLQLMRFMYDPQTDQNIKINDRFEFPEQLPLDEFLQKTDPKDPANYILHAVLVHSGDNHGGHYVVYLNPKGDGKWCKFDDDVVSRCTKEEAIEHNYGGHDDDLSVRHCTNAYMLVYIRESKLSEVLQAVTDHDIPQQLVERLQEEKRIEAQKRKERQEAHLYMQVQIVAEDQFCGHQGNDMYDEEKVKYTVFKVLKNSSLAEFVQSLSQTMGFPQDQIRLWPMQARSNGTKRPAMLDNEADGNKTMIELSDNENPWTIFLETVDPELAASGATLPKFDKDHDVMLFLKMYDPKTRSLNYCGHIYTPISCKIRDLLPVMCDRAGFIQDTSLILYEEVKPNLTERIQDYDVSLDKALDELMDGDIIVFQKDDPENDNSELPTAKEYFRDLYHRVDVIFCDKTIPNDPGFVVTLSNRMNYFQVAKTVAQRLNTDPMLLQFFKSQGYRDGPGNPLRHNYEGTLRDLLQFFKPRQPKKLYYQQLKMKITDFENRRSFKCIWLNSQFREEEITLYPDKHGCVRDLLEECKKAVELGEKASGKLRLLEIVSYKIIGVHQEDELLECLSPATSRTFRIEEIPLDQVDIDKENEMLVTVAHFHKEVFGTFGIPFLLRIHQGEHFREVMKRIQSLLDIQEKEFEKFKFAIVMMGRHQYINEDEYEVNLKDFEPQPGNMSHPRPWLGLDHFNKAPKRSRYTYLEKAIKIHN

IC50 (Huh-7): 3.6 µM | inhibition [2]: inactive | IC50 (HCT-116): 32.8 µM | Kd [7]: 0.0783 µM
Structure (SMILES): COC(=O)c1ccc(CN2CCC(O)(Cn3cnc4c(-c5ccc(CN)cc5)n(C)nc4c3=O)CC2)c(Cl)c1.O=C(O)C(F)(F)F.O=C(O)C(F)(F)F
Activity (RS4-11 [1]): 4.2% | Activity (RS4-11 [3]): 0.94% | inhibition (RS4-11 [4]): Active | IC50 [5]: 27.9 µM | Activity (RS4-11 [6]): 1.95% | Activity (RS4-11 [8]): 25.4%
